Published values of several laboratories.
Compare with care: the assays were run in different laboratories. pEC50, pIC50: −log10 of the molar value. Values after ≈ are worked out from the molar mass of the structure shown.

COCC(=O)OCc1cc2[nH]c(=S)n(Cc3cccnc3)c(=O)c2cc1Cl
MIC90 (Mycobacterium tuberculosis; microbial growth; H37RV): 2.36 µM (≈ 0.958 µg/mL)

COc1ccc(-c2cc(C(F)(F)F)c3c(N)c(C(=O)NC45CC6CC(CC(C6)C4)C5)sc3n2)cc1
pIC50 (HepG2; cell growth or viability; 72 h): < 4.00

COc1ccc(CCNc2cc(-c3ccccn3)nc3cc(Br)nn23)cc1
MIC (Mycobacterium tuberculosis; microbial growth; H37RV): 23 µM (≈ 9.76 µg/mL)

N#Cc1cc2[nH]c(=S)n(Cc3cccnc3)c(=O)c2cc1Cl
MIC90 (Mycobacterium tuberculosis; microbial growth; H37RV): > 100 µM

Cc1c(F)cccc1NC(=N)CC(O)c1cc2c(F)cc(F)cc2c2cc(C(F)(F)F)ccc12 (stereo not drawn)
pIC50 (HepG2; cell growth or viability, neutral red; 24 h): 4.95

O=c1[nH]c2cc(CO)c(Cl)cc2c(=O)n1Cc1cncnc1
MIC90 (Mycobacterium tuberculosis; microbial growth; H37RV): 34.5 µM (≈ 11 µg/mL)

N#Cc1ccc(NC(=N)CC(O)c2cc3c(F)cc(F)cc3c3cc(C(F)(F)F)ccc23)cc1 (stereo not drawn)
pIC50 (HepG2; cell growth or viability, neutral red; 24 h): < 4.60

O=c1c2cc(Cl)ccc2[nH]c(=S)n1Cc1ccc(-c2cscn2)nc1
MIC90 (Mycobacterium tuberculosis; microbial growth; H37RV): > 100 µM

O=c1c2ccccc2[se]n1-c1ccccc1
pEC50 (Trypanosoma cruzi; parasite growth; Vero; 72 h, intracellular, amastigote): 5.43

COCCC(c1cccnc1)n1c(=S)[nH]c2ccc(Cl)cc2c1=O (stereo not drawn)
MIC90 (Mycobacterium tuberculosis; microbial growth; H37RV): > 100 µM

N.N.[Cl][Pt][Cl]
pIC50 (Ramos; cell growth or viability, ATP luminescence; 72 h): 5.56

N#Cc1ccc(Cn2c(=S)[nH]c3ccc(Cl)cc3c2=O)cn1
MIC90 (Mycobacterium tuberculosis; microbial growth; H37RV): > 100 µM

CCc1ccc(CCNc2cc(-c3ccccn3)nc3nnc(C4CC4)n23)cc1
MIC (Mycobacterium tuberculosis; microbial growth; H37RV): 50 µM (≈ 19.2 µg/mL)

COc1ccc(-c2cc(C(F)(F)F)c3c(N)c(C(=O)Nc4ccc(C)cc4C)sc3n2)cc1
pIC50 (HepG2; cell growth or viability; 72 h): < 4.00

Cc1cc(F)cc(C)c1NC(=N)CC(O)c1cc2c(F)cc(F)cc2c2cc(C(F)(F)F)ccc12 (stereo not drawn)
pIC50 (HepG2; cell growth or viability, neutral red; 24 h): 5.20

COCCNC(=O)c1sc2nc(-c3ccc(OC)cc3)cc(C(F)(F)F)c2c1N
pIC50 (HepG2; cell growth or viability; 72 h): < 4.00

Clc1ccc(CCNc2cc(-c3ccccn3)nc3cc(Br)nn23)cc1
MIC (Mycobacterium tuberculosis; microbial growth; H37RV): 36 µM (≈ 15.4 µg/mL)

COc1ccc(-c2cc(C(F)(F)F)c3c(N)c(C(=O)NCc4ccccc4)sc3n2)cc1
pIC50 (Mycobacterium tuberculosis; microbial growth; H37RV): < 4.00

c1ccc(CCOc2cc(-c3ccccn3)nc3nncn23)cc1
MIC (Mycobacterium tuberculosis; microbial growth; H37RV): > 100 µM

CCN(CC)C(=O)c1sc2ncccc2c1N
pIC50 (HepG2; cell growth or viability; 72 h): < 4.00

N=C(CC(O)c1cc2c(F)cc(F)cc2c2cc(C(F)(F)F)ccc12)N1CCC(F)(F)CC1 (stereo not drawn)
pIC50 (HepG2; cell growth or viability, neutral red; 24 h): 4.80

Nc1c(C(=O)NCc2ccccc2)sc2nc(-c3ccccc3)ccc12
pIC50 (HepG2; cell growth or viability; 72 h): < 4.00

Cc1ccc(CCNc2cc(-c3ccccn3)nc3nncn23)cc1
MIC (Mycobacterium tuberculosis; microbial growth; H37RV): 0.26 µM (≈ 0.0859 µg/mL)

NC(=S)c1cncc(Cn2c(=S)[nH]c3ccc(Cl)cc3c2=O)c1
MIC90 (Mycobacterium tuberculosis; microbial growth; H37RV): > 100 µM

COc1ccc(-c2cc(C(F)(F)F)c3c(N)c(C(=O)N4CCCCC4)sc3n2)cc1
pIC50 (HepG2; cell growth or viability; 72 h): < 4.00

O=c1c2cc(Cl)ccc2[nH]c(=S)n1Cc1ccc(-c2ccccc2)nc1
MIC90 (Mycobacterium tuberculosis; microbial growth; H37RV): > 100 µM

COC1CN(C(=O)c2sc3ncccc3c2N)C1
pIC50 (Mycobacterium tuberculosis; microbial growth; H37RV): < 4.00
